# ChEMBL document CHEMBL3352261, “Discovery of inhibitors of the mitotic kinase TTK based on N-(3-(3-sulfamoylphenyl)-1H-indazol-5-yl)-acetamides and carboxamides” (Bioorg Med Chem, 2014)
# pIC50: −log10 of the molar value. The source made the active and inactive calls. No cut-off for these calls is given here.
# Key:
# [1] = Antitumor activity against human HCT116 cells xenografted in SCID mouse assessed as tumor growth inhibition at 15 mg/kg, ip qd for 5 days; assay type: functional; settings: HCT-116, ip, 120 h, route intraperitoneal, read-out: TGI
# In short: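 HCT116 xenografts were grown in mice and dosed by the intraperitoneal route once daily. Tumor volume was tracked and compared with a negative-control arm, and the result was expressed as percent tumor growth inhibition. Body weight was monitored across all arms.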
# [2] = biological target: Receptor-type tyrosine-protein kinase FLT3 (Homo sapiens) (UniProt P36888); assay: Inhibition of FLT3 (unknown origin) by FRET-based homogenous assay
# Receptor-type tyrosine-protein kinase FLT3 (Homo sapiens), sequence (P36888 whole entry): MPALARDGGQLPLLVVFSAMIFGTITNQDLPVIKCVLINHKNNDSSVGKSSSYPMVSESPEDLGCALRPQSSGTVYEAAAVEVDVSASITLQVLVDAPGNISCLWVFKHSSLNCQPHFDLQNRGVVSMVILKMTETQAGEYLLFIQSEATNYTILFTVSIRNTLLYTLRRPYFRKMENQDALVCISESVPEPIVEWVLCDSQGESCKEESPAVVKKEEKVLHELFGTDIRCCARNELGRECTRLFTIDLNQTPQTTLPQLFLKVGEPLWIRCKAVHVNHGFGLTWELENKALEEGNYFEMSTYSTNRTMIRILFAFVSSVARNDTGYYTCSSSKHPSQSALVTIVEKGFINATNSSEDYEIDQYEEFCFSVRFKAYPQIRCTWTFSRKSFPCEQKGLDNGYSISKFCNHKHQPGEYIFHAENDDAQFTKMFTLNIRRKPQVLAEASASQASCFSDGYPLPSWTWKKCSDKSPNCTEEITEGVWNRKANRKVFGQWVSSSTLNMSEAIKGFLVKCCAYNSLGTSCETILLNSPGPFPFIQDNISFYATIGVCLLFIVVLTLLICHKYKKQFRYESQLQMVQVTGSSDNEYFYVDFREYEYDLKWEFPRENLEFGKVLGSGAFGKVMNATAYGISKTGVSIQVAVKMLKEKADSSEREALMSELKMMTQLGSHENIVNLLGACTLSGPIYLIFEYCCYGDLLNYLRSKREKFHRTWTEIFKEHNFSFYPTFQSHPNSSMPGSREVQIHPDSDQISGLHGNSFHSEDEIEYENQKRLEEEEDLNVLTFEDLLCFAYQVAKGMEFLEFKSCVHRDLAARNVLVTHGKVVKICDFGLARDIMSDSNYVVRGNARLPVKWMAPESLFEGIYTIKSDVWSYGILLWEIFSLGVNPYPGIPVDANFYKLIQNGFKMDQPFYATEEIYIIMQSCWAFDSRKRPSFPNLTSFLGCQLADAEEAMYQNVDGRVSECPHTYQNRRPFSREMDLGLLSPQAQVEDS
# [3] = Cell cycle arrest in human HCT116 cells at 500 to 2500 nM after 2 days by flow cytometry; assay type: functional, cell-based; settings: HCT-116
# [4] = biological target: T1, Dual specificity protein kinase TTK (Homo sapiens, UniProt P33981); assay: Inhibition of GST-fused full length human TTK compound pre-incubated for 15 mins prior ATP addition by MBP-based assay
# T1 sequence (P33981 whole entry): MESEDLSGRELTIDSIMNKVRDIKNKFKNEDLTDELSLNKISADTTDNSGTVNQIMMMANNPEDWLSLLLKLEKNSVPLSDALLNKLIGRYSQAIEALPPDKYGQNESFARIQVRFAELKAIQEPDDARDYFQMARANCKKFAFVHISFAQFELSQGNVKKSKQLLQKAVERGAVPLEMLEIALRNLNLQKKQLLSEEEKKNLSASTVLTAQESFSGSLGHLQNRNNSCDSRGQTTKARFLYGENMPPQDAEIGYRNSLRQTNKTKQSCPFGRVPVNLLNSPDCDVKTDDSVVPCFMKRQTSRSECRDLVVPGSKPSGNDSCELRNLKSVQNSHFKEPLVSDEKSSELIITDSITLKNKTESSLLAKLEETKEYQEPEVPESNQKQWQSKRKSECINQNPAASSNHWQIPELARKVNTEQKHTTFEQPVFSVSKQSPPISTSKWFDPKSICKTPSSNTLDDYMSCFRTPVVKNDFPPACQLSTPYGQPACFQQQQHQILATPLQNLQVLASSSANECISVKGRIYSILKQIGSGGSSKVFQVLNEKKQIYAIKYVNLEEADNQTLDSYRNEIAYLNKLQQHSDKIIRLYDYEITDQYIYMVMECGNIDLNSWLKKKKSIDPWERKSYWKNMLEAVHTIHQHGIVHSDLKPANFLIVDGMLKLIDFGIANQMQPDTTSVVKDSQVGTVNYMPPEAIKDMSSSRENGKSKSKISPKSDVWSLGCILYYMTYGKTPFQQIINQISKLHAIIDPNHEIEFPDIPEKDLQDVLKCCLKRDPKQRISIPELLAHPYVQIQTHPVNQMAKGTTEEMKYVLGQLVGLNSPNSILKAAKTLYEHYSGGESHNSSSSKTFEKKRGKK
# [5] = biological target: T2, Serine/threonine-protein kinase PLK4 (Homo sapiens, UniProt O00444); assay: Inhibition of GST-tagged human PLK4 (1-391 residues) phosphorylation by ELISA
# T2 sequence (O00444 whole entry): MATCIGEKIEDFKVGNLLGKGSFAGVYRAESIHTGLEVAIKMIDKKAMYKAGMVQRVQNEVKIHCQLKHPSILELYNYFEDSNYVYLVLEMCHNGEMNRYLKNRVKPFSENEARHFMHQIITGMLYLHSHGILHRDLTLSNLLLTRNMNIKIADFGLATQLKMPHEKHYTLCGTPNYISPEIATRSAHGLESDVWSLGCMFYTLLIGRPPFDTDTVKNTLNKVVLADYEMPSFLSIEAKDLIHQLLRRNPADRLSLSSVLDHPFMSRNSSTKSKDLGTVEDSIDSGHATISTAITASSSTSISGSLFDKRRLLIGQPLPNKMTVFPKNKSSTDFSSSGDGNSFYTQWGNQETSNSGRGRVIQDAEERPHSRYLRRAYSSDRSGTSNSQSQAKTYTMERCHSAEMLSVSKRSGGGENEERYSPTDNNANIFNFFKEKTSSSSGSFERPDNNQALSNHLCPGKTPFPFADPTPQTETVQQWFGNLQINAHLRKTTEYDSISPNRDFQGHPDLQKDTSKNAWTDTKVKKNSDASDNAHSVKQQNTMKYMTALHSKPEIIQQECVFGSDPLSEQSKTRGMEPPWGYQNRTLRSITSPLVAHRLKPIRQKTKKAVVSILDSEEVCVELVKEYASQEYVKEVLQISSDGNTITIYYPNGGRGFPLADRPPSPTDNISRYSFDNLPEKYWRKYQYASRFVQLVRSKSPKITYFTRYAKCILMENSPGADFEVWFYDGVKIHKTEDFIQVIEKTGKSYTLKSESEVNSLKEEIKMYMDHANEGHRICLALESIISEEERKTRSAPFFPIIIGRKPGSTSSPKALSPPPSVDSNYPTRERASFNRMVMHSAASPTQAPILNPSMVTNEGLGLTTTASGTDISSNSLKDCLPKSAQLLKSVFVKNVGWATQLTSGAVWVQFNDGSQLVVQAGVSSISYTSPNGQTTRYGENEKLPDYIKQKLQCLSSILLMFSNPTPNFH
# [6] = biological target: T3, Cytochrome P450 3A4 (Homo sapiens, UniProt P08684); assay: Inhibition of CYP3A4 in supersomes (unknown origin) using 7-benzyloxy-4-trifluoromethylcoumarin as substrate after 30 mins; assay type: ADME
# T3 sequence (P08684 whole entry): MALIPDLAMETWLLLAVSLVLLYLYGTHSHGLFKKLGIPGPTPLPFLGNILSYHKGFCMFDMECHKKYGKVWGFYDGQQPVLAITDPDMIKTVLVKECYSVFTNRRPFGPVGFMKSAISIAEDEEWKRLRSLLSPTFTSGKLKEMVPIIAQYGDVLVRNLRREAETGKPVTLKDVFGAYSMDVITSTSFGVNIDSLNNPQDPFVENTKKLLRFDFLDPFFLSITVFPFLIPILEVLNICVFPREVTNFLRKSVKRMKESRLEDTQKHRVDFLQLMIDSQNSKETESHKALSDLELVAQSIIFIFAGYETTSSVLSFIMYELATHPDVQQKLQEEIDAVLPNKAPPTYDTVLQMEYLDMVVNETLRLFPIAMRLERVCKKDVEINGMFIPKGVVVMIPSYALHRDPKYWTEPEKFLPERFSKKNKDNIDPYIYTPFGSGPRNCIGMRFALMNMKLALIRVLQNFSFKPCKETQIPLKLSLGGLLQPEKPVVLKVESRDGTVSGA
# [7] = Solubility of the compound at pH 7.4; assay type: physicochemical; settings: buffer
# [8] = biological target: Cytochrome P450 2C9 (Homo sapiens, UniProt P11712); assay: Inhibition of CYP2C9 in supersomes (unknown origin) using MFC as substrate after 30 mins; assay type: ADME
# Cytochrome P450 2C9, sequence (P11712 whole entry): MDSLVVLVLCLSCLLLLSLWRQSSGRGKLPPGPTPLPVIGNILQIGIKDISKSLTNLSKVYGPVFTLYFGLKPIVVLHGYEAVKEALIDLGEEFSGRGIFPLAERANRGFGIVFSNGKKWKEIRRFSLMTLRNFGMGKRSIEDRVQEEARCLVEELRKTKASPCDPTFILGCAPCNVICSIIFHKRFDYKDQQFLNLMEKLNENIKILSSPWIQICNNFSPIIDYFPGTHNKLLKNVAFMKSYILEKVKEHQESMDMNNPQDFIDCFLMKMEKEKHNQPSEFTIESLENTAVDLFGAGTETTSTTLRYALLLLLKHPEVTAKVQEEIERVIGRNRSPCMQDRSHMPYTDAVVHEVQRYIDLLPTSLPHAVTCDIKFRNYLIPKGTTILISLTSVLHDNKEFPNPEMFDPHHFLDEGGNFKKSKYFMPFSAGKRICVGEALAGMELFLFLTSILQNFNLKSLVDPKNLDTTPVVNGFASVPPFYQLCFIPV
# [9] = biological target: Serine/threonine-protein kinase Chk2 (Homo sapiens, UniProt O96017); assay: Inhibition of CHK2 (unknown origin) by FRET-based homogenous assay
# Serine/threonine-protein kinase Chk2, sequence (O96017 whole entry): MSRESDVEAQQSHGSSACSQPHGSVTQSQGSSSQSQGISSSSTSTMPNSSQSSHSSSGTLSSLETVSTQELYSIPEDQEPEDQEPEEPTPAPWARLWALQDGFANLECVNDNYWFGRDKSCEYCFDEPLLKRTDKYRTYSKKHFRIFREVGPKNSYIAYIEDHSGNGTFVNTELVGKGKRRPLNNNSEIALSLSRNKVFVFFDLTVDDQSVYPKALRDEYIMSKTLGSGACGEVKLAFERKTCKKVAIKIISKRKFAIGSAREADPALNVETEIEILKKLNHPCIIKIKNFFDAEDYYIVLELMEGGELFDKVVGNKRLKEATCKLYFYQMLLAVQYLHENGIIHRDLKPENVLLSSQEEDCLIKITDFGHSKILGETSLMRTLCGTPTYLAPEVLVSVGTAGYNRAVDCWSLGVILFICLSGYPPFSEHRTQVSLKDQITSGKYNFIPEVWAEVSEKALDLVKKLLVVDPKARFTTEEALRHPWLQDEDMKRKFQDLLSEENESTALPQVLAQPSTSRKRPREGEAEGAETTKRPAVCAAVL
# [10] = biological target: Cytochrome P450 2D6 (Homo sapiens, UniProt P10635); assay: Inhibition of CYP2D6 in supersomes (unknown origin) using AMMC as substrate after 30 mins; assay type: ADME
# Cytochrome P450 2D6, sequence (P10635 whole entry): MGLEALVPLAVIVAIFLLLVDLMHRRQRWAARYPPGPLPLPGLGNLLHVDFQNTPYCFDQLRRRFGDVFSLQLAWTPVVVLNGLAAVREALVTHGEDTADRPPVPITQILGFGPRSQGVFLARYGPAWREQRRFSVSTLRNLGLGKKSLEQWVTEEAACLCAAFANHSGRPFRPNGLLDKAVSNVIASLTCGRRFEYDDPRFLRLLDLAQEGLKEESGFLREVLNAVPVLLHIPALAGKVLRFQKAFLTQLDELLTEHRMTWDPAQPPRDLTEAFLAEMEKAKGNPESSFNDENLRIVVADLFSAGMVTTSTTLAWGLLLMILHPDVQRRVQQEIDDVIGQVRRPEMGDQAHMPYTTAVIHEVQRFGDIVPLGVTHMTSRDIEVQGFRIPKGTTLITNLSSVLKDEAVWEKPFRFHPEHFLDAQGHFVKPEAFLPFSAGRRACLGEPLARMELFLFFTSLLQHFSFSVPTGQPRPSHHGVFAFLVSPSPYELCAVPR
# [11] = Permeability of the compound at pH 7.4 by PAMPA; assay type: ADME; settings: read-out: permeability
# [12] = biological target: T1, Dual specificity protein kinase TTK; assay: Inhibition of SUMO-tagged human TTK (1-275 residues) compound pre-incubated for 15 mins prior ATP addition by MBP-based assay
# [13] = Growth inhibition of human HCT116 cells after 5 days by SRB assay; assay type: functional; settings: HCT-116, 120 h
# [14] = biological target: Aurora kinase B (Homo sapiens, UniProt Q96GD4); assay: Inhibition of Aurora B (unknown origin) by FRET-based homogenous assay
# Aurora kinase B, sequence (Q96GD4 whole entry): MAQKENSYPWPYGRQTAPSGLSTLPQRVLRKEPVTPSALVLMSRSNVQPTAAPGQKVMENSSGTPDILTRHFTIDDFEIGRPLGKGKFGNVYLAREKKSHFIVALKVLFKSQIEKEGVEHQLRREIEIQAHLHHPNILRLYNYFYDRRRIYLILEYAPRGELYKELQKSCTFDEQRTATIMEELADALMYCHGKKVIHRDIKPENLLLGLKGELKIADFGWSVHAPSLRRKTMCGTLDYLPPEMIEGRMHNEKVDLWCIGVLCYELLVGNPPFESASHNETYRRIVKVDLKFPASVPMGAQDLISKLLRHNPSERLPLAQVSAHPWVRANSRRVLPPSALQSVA
# [15] = biological target: Cytochrome P450 2C19 (Homo sapiens, UniProt P33261); assay: Inhibition of CYP2C19 in supersomes (unknown origin) using MFC as substrate after 30 mins; assay type: ADME
# Cytochrome P450 2C19, sequence (P33261 whole entry): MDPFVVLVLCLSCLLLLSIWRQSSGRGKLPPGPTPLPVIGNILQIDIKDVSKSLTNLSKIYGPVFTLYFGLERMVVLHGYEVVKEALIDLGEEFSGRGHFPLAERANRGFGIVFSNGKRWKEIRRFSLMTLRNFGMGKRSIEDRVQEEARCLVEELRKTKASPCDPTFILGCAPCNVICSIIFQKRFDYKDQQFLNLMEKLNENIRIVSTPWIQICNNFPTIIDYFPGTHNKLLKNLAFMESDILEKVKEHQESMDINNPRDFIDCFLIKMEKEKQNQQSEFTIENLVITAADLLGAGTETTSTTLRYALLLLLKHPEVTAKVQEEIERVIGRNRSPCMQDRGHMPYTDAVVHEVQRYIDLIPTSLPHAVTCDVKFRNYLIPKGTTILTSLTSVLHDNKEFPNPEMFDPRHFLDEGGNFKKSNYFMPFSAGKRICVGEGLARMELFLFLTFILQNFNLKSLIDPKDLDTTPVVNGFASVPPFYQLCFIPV
# [16] = biological target: T3, Cytochrome P450 3A4; assay: Inhibition of CYP3A4 in supersomes (unknown origin) using Dibenzylfluorescein as substrate after 10 mins; assay type: ADME
# [17] = biological target: T4, Cytochrome P450 1A2 (Homo sapiens, UniProt P05177); assay: Inhibition of CYP1A2 in supersomes (unknown origin) using CEC as substrate after 30 mins; assay type: ADME
# T4 sequence (P05177 whole entry): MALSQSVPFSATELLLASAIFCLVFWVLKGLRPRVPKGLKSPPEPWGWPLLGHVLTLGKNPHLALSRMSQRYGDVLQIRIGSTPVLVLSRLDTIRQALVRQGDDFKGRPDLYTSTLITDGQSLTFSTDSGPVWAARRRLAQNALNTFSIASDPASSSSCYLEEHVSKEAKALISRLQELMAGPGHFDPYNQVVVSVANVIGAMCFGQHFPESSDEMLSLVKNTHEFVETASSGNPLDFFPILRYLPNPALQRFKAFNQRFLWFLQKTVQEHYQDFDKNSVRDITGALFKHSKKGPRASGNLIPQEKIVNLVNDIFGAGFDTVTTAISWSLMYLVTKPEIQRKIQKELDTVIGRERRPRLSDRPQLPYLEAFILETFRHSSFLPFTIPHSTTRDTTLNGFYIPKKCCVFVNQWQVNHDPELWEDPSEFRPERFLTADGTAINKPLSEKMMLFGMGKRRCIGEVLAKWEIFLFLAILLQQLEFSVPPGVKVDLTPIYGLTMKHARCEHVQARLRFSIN
structure (smiles),measurement,setting,value
O=c1[nH]cc(F)c(=O)[nH]1 [FLUOROURACIL],inhibition in vivo at 15 mg/kg,[1],46%
c1ccc(-c2[nH]nc3ccccc23)cc1,inhibition,[2],inactive
same,Activity,[3],inactive
same,pIC50,[4],4.92
NS(=O)(=O)c1cccc(-c2n[nH]c3ccc(C(=O)N[C@H]4CCc5ccccc54)cc23)c1,Activity,[3],inactive
CCc1cccc(CC)c1NC(=O)Nc1ccc2[nH]nc(-c3cccc(S(N)(=O)=O)c3)c2c1,pIC50,[5],6.89
same,pIC50,[6],6.00
same,solubility,[7],< 0.1 µg/mL
same,pIC50,[8],5.77
same,pIC50,[9],6.39
same,pIC50,[10],< 5.00
same,Papp,[11],< 21 ×10⁻⁶ cm/s
same,pIC50,[12],8.46
same,GI50,[13],> 50000 nM
same,pIC50,[14],5.62
same,pIC50,[15],< 6.00
same,pIC50,[16],5.00
same,pIC50,[17],< 5.00
